# Data from paper PMC10957407 (Food Chemistry: X, 2024).
# Tests used:
# [1] = test system: 5-3H1; experiment: icELISA with mAb 5-3H1; assay type: binding
# [2] = test system: 6-AT6; experiment: icELISA with mAb 6-AT6; assay type: binding
# [3] = test system: 5-D8; experiment: icELISA with mAb 5-D8; assay type: binding
# [4] = test system: 1-G12; experiment: icELISA with mAb 1-G12; assay type: binding, Balb/c mice
# How it was run: (§1)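 Ascites-derived mAbs (caprylic acid–ammonium sulfate purified) from female Balb/c mice immunized with hapten–BSA. Plates coated with hapten–OVA in carbonate buffer (0.5 mol L−1, pH 9.6), blocked with 5% skim milk, washed with PBST, and detected with goat anti-mouse IgG-HRP; reaction stopped with 2 mol L−1 H2SO4. Analyte stocks (1 mg/mL, 70% methanol) were diluted in 10% methanol-PBS. IC50 values were fitted, and cross-reactivity was calculated for capsaicinoids, gingerol derivatives and eight other compounds.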
# [5] = test system: 1-D6; experiment: icELISA with mAb 1-D6; assay type: binding, Balb/c mice
# How it was run: as §1
# [6] = test system: 1-F12; experiment: icELISA with mAb 1-F12; assay type: binding, Balb/c mice
# How it was run: as §1
# [7] = test system: 3-LD3; experiment: icELISA with mAb 3-LD3; assay type: binding
# [8] = test system: 4-AT4; experiment: icELISA with mAb 4-AT4; assay type: binding
# [9] = test system: 2-LD2; experiment: icELISA with mAb 2-LD2; assay type: binding
smiles,measurement,setting,value
"CCCCC[C@H](O)CC(=O)CCc1ccc(O)c(OC)c1 [Hapten 6-GG, 6-gingerol]",IC50,[1]; coating antigen Hapten 1-OVA,0.03897 µg/mL
same,IC50,[1]; coating antigen Hapten 2-OVA,>4 µg/mL
same,IC50,[1]; coating antigen Hapten 3-OVA,>4 µg/mL
same,IC50,[1]; coating antigen Hapten 4-OVA,1.06282 µg/mL
same,IC50,[1]; coating antigen Hapten 5-OVA,0.67041 µg/mL
same,IC50,[2]; coating antigen Hapten 1-OVA,>4 µg/mL
same,IC50,[2]; coating antigen Hapten 2-OVA,>4 µg/mL
same,IC50,[2]; coating antigen Hapten 3-OVA,>4 µg/mL
same,IC50,[2]; coating antigen Hapten 4-OVA,>4 µg/mL
same,IC50,[2]; coating antigen Hapten 5-OVA,0.42562 µg/mL
same,IC50,[2]; coating antigen Hapten 6-OVA,>4 µg/mL
same,IC50,[3]; coating antigen Hapten 1-OVA,0.02328 µg/mL
same,IC50,[3]; coating antigen Hapten 2-OVA,>4 µg/mL
same,IC50,[3]; coating antigen Hapten 3-OVA,>4 µg/mL
same,IC50,[3]; coating antigen Hapten 4-OVA,1.03007 µg/mL
same,IC50,[3]; coating antigen Hapten 5-OVA,1.03651 µg/mL
same,IC50,"[4]; coating antigen Hapten 1-OVA, mAb 1-G12",0.56059 µg/mL
same,IC50,"[4]; coating antigen Hapten 2-OVA, mAb 1-G12",>4 µg/mL
same,IC50,"[4]; coating antigen Hapten 3-OVA, mAb 1-G12",>4 µg/mL
same,IC50,"[4]; coating antigen Hapten 4-OVA, mAb 1-G12",0.41084 µg/mL
same,IC50,"[4]; coating antigen Hapten 5-OVA, mAb 1-G12",0.19553 µg/mL
same,IC50,"[4]; coating antigen Hapten 6-OVA, mAb 1-G12",0.28444 µg/mL
same,IC50,"[4]; mAb 1-G12, specific evaluation (Table 1, Fig. 3D)",0.56059 µg/mL
same,CR,"[4]; mAb 1-G12, CR%=IC50 6-GG/IC50 test compound x100%",100.00%
same,IC50,"[5]; coating antigen Hapten 1-OVA, mAb 1-D6",0.05917 µg/mL
same,IC50,"[5]; coating antigen Hapten 2-OVA, mAb 1-D6",1.14733 µg/mL
same,IC50,"[5]; coating antigen Hapten 3-OVA, mAb 1-D6",0.02778 µg/mL
same,IC50,"[5]; coating antigen Hapten 4-OVA, mAb 1-D6",0.29753 µg/mL
same,IC50,"[5]; coating antigen Hapten 5-OVA, mAb 1-D6",0.13286 µg/mL
same,IC50,"[5]; coating antigen Hapten 6-OVA, mAb 1-D6",0.15056 µg/mL
same,IC50,"[5]; mAb 1-D6, specific evaluation (Table 1, Fig. 3C)",0.05917 µg/mL
same,CR,"[5]; mAb 1-D6, CR%=IC50 6-GG/IC50 test compound x100%",100.00%
same,IC50,"[6]; coating antigen Hapten 1-OVA, mAb 1-F12",0.50623 µg/mL
same,IC50,"[6]; coating antigen Hapten 2-OVA, mAb 1-F12",>4 µg/mL
same,IC50,"[6]; coating antigen Hapten 3-OVA, mAb 1-F12",>4 µg/mL
same,IC50,"[6]; coating antigen Hapten 4-OVA, mAb 1-F12",0.40126 µg/mL
same,IC50,"[6]; coating antigen Hapten 5-OVA, mAb 1-F12 (optimal combination)",0.12283 µg/mL
same,IC50,"[6]; coating antigen Hapten 6-OVA, mAb 1-F12",0.63169 µg/mL
same,IC50,"[6]; mAb 1-F12, specific evaluation (Table 1, Fig. 3B)",0.50623 µg/mL
same,CR,"[6]; mAb 1-F12, CR%=IC50 6-GG/IC50 test compound x100%",100.00%
same,IC50,[7]; coating antigen Hapten 2-OVA,1.82165 µg/mL
same,IC50,[7]; coating antigen Hapten 3-OVA,2.18232 µg/mL
same,IC50,[7]; coating antigen Hapten 4-OVA,0.27108 µg/mL
same,IC50,[8]; coating antigen Hapten 1-OVA,0.00493 µg/mL
same,IC50,[8]; coating antigen Hapten 2-OVA,>4 µg/mL
same,IC50,[8]; coating antigen Hapten 3-OVA,>4 µg/mL
same,IC50,[8]; coating antigen Hapten 4-OVA,>4 µg/mL
same,IC50,[8]; coating antigen Hapten 5-OVA,0.48165 µg/mL
same,IC50,[9]; coating antigen Hapten 1-OVA,0.02479 µg/mL
same,IC50,[9]; coating antigen Hapten 2-OVA,1.43616 µg/mL
same,IC50,[9]; coating antigen Hapten 3-OVA,0.00178 µg/mL
same,IC50,[9]; coating antigen Hapten 4-OVA,0.00101 µg/mL
